Key:
[1] = Selectivity index, ratio of CC50 for african green monkey Vero 76 cells to EC50 for Coxsackievirus B5; format: toxicity, cell-based; conditions: read-out: Ratio CC50/EC50
Summary of the method: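 Mock-infected Vero-76 cells were tested in parallel on the same 24-well plates as the plaque assays (seeding 4 × 10^5 cells/mL, D-MEM with FBS), with serial compound dilutions at 37 °C, 5% CO2. Viability was read after 48–96 h by crystal violet staining. CC50 by linear regression; selectivity index = Vero-76 CC50/EC50 for CVB-5 or RSV.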

[2] = test system: Vesicular stomatitis virus; experiment: Antiviral activity against Vesicular stomatitis virus infected in african green monkey Vero 76 cells assessed as reduction in plaque number after 2 days by plaque reduction assay; format: functional, organism-based; conditions: 48 h
[3] = test system: Human immunodeficiency virus 1; experiment: Antiviral activity against HIV1 infected in human MT4 cells assessed as inhibition of virus-induced cytopathogenicity after 4 days by MTT assay; format: functional, organism-based; conditions: Human immunodeficiency virus 1, MT4, 96 h
Summary of the method: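 MT-4 cells (1 × 10^4/well in RPMI) were infected acutely with HIV-1 IIIB, 100 CCID50 (m.o.i. 0.01), with serial dilutions from 100 µM, 1:5. After 4 days at 37 °C, protection from virus-induced cytopathogenicity was read by MTT. EC50 came from linear regression against untreated controls.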

[4] = Cytotoxicity against mock-infected MDBK cells after 48 to 96 hrs by MTT assay; format: cell-based, Bos taurus; conditions: cattle
Summary of the method: (§1)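 Mock-infected MDBK (6 × 10^5 cells/mL; MEM-E, 10% horse serum, 1 mM pyruvate) or BHK (1 × 10^6 cells/mL; MEM-E, 10% FBS) cells were incubated at 37 °C, 5% CO2 with serial dilutions from 100 µM, 1:5. Viability by MTT after 48–96 h. CC50 from linear regression against untreated controls.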

Reovirus sp. = experiment: Antiviral activity against Reovirus type-1 infected in BHK21 cells assessed as inhibition of virus-induced cytopathogenicity after 3 to 4 days by MTT assay; format: functional, organism-based; conditions: BHK-21
Poliovirus 1 = experiment: Antiviral activity against Poliovirus type 1 Sabin strain infected in african green monkey Vero 76 cells assessed as reduction in plaque number after 2 days by plaque reduction assay; format: functional, organism-based; conditions: Enterovirus C, 48 h
[5] = Cytotoxicity against mock-infected human MT4 cells after 96 hrs by MTT assay; format: cell-based
Summary of the method: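 Exponentially growing MT-4 cells were seeded at 1 × 10^5 cells/mL in RPMI-1640 with 10% FBS and held at 37 °C, 5% CO2 with serial compound dilutions. Viability was read by MTT after 96 h. CC50 from linear regression against untreated controls.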

[6] = Cytotoxicity against mock-infected BHK21 cells after 48 to 96 hrs by MTT assay; format: functional; conditions: Mesocricetus auratus, BHK-21; summary of the method: as §1
[7] = test system: Bovine viral diarrhea virus 1; experiment: Antiviral activity against Bovine viral diarrhea virus infected in MDBK cells assessed as inhibition of virus-induced cytopathogenicity after 3 to 4 days by MTT assay; format: functional, organism-based; conditions: Bovine viral diarrhea virus isolates and strains
[8] = Cytotoxicity against mock-infected african green monkey Vero 76 cells after 48 to 96 hrs by MTT assay; format: cell-based; conditions: chlorocebus sabaeus, mock-infected Vero 76 cells
Yellow fever virus = experiment: Antiviral activity against Yellow fever virus infected in BHK21 cells assessed as inhibition of virus-induced cytopathogenicity after 3 to 4 days by MTT assay; format: functional, organism-based; conditions: BHK-21
[9] = test system: Respiratory syncytial virus; experiment: Antiviral activity against Respiratory syncytial virus infected in african green monkey Vero 76 cells assessed as reduction in plaque number after 5 days by plaque reduction assay; format: functional, organism-based; conditions: human respiratory syncytial virus, 120 h
Coxsackievirus B5 = experiment: Antiviral activity against Coxsackievirus B5 infected in african green monkey Vero 76 cells assessed as reduction in plaque number after 3 days by plaque reduction assay; format: functional, organism-based; conditions: Enterovirus B, 72 h
Vaccinia virus = experiment: Antiviral activity against Vaccinia Virus infected in african green monkey Vero 76 cells assessed as reduction in plaque number after 3 days by plaque reduction assay; format: functional, organism-based; conditions: Orthopoxvirus vaccinia, 72 h
Human alphaherpesvirus 1 = experiment: Antiviral activity against HSV1 infected in african green monkey Vero 76 cells assessed as reduction in plaque number after 3 days by plaque reduction assay; format: functional, organism-based; conditions: Human alphaherpesvirus 1, Vero, 72 h

SMILES	selectivity ratio [1]	EC50 [2]	EC50 [3]	CC50 [4]	EC50 (Reovirus sp.)	EC50 (Poliovirus 1)	CC50 at 96 h [5]	CC50 [6]	EC50 [7]	CC50 [8]	EC50 (Yellow fever virus)	EC50 [9]	EC50 (Coxsackievirus B5)	EC50 (Vaccinia virus)	EC50 (Human alphaherpesvirus 1)
c1ccc(-c2nc3ccccc3n2[C@H]2CCCN3CCCC[C@H]23)cc1	> 1.25	68 µM	> 100 µM	> 100 µM	> 100 µM	> 100 µM	> 100 µM	> 100 µM	> 100 µM	≥ 100 µM	> 100 µM	> 100 µM	80 µM	> 100 µM	> 100 µM
Clc1ccc2nc(-c3ccccc3)n([C@@H]3CCCN4CCCC[C@H]34)c2c1	> 3.12	> 100 µM	> 100 µM	> 100 µM	> 100 µM	> 100 µM	> 100 µM	> 100 µM	40 µM	≥ 100 µM	> 100 µM	> 100 µM	32 µM	> 100 µM	> 100 µM
FC(F)(F)c1ccc2c(c1)nc(-c1ccc(Cl)cc1)n2C[C@@H]1CCCN2CCCC[C@H]12	1.71	> 100 µM	> 100 µM	40 µM	> 100 µM	> 100 µM	24 µM	75 µM	> 100 µM	24 µM	> 100 µM	> 100 µM	14 µM	> 100 µM	> 100 µM
Oc1ccc(-c2nc3cc(C(F)(F)F)ccc3n2C[C@@H]2CCCN3CCCC[C@H]23)cc1	3	> 100 µM	> 100 µM	48 µM	32 µM	> 100 µM	21 µM	60 µM	> 100 µM	78 µM	> 100 µM	> 100 µM	26 µM	> 100 µM	> 100 µM
COc1ccc(-c2nc3cc(C(F)(F)F)ccc3n2C[C@H]2CCCN3CCCC[C@H]23)cc1	> 1.85	> 100 µM	> 100 µM	57 µM	> 100 µM	> 100 µM	42 µM	30 µM	> 100 µM	> 100 µM	> 100 µM	> 100 µM	54 µM	> 100 µM	> 100 µM
CCN(CC)CCCn1c(Cc2ccc(Cl)c(Cl)c2)nc2cc(C(F)(F)F)ccc21	> 5.88	> 100 µM	> 100 µM	26 µM	> 100 µM	63 µM	40 µM	> 100 µM	> 100 µM	> 100 µM	> 100 µM	> 100 µM	17 µM	> 100 µM	> 100 µM
Clc1ccc(Cc2nc3cc(Cl)c(Cl)cc3n2C[C@@H]2CCCN3CCCC[C@H]23)cc1	> 3.57	> 100 µM	> 100 µM	> 100 µM	> 100 µM	> 100 µM	17 µM	30 µM	> 100 µM	> 100 µM	> 100 µM	> 100 µM	28 µM	> 100 µM	> 100 µM
FC(F)(F)c1ccc2c(c1)nc(Cc1ccccc1)n2C[C@@H]1CCCN2CCCC[C@H]12	> 10	> 100 µM	> 100 µM	> 100 µM	> 100 µM	60 µM	> 100 µM	15 µM	> 100 µM	> 100 µM	> 100 µM	> 100 µM	10 µM	> 100 µM	> 100 µM
FC(F)(F)c1ccc2c(c1)nc(Cc1ccccc1)n2C[C@H]1CCCN2CCCC[C@H]12	1.24	> 100 µM	> 100 µM	28 µM	> 100 µM	> 100 µM	100 µM	25 µM	> 100 µM	93 µM	> 100 µM	> 100 µM	75 µM	> 100 µM	> 100 µM
Nc1ccc(Cc2nc3ccccc3[nH]2)cc1	> 5.88	> 100 µM	> 100 µM	> 100 µM	> 100 µM	58 µM	> 100 µM	> 100 µM	> 100 µM	> 100 µM	> 100 µM	> 100 µM	17 µM	> 100 µM	> 100 µM
FC(F)(F)c1ccc2[nH]c(Cc3ccc(Cl)cc3)nc2c1	2.69	> 100 µM	> 100 µM	16 µM	> 100 µM	> 100 µM	> 100 µM	20 µM	> 100 µM	70 µM	> 100 µM	> 100 µM	26 µM	> 100 µM	> 100 µM
COc1ccc(Cc2nc3cc(C(F)(F)F)ccc3[nH]2)cc1	4.6	> 100 µM	> 100 µM	56 µM	> 100 µM	> 100 µM	69 µM	60 µM	> 100 µM	92 µM	> 100 µM	> 100 µM	20 µM	> 100 µM	> 100 µM
FC(F)(F)c1ccc2c(c1)nc(CC1=CCCC1)n2C[C@@H]1CCCN2CCCC[C@H]12	–	> 100 µM	> 100 µM	50 µM	> 100 µM	> 100 µM	5 µM	30 µM	> 100 µM	> 100 µM	> 100 µM	> 100 µM	> 100 µM	> 100 µM	30 µM
CCOCc1nc2ccccc2[nH]1	–	> 100 µM	> 100 µM	> 100 µM	> 100 µM	> 100 µM	> 100 µM	> 100 µM	> 100 µM	> 100 µM	> 100 µM	> 100 µM	> 100 µM	> 100 µM	> 100 µM
c1ccc(-n2c(C[C@@H]3CCCN4CCCC[C@H]34)nc3ccccc32)cc1	> 2.04	> 100 µM	> 100 µM	> 100 µM	> 100 µM	> 100 µM	33 µM	30 µM	89 µM	> 100 µM	> 100 µM	> 100 µM	49 µM	> 100 µM	> 100 µM
CCc1nc2ccccc2[nH]1	–	> 100 µM	> 100 µM	> 100 µM	> 100 µM	> 100 µM	> 100 µM	> 100 µM	> 100 µM	> 100 µM	> 100 µM	> 100 µM	> 100 µM	> 100 µM	> 100 µM
C[C@@]1(O)[C@H](O)[C@@H](CO)O[C@H]1n1cnc2c(=O)[nH]c(N)nc21 [2'-B-METHYL-GUANOSINE]	> 5	> 100 µM	–	> 100 µM	2.4 µM	> 100 µM	> 100 µM	90 µM	–	> 100 µM	> 100 µM	> 100 µM	20 µM	> 100 µM	> 100 µM
